The record followed here is PMC9245008 (ACS chemical biology, 2022).

In one data set the target is T1, NUAK1 (Homo sapiens, UniProt O60285).
T1 sequence (O60285 1-661): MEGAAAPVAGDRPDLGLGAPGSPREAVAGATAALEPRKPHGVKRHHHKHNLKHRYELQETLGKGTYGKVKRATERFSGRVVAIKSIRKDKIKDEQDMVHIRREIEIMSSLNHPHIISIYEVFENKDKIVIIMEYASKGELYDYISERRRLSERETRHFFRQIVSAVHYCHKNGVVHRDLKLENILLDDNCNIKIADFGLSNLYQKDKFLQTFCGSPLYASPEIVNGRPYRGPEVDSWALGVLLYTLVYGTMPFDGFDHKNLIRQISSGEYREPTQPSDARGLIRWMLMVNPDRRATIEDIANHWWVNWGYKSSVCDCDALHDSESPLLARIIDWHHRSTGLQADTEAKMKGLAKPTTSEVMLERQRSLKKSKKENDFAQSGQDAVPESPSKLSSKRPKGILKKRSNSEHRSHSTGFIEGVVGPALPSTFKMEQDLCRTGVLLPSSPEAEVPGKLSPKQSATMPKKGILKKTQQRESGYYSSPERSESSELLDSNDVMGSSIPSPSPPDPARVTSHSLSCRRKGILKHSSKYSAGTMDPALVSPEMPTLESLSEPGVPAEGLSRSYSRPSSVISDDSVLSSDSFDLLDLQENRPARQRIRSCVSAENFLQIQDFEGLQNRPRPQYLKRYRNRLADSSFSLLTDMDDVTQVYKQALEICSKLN
Nature of the data set: MRC Dundee kinase panel screen at 10 μM. Type of data set: biochemical.

Another data set addresses T2, GCK (Homo sapiens, UniProt Q12851).
T2 sequence (Q12851 1-820): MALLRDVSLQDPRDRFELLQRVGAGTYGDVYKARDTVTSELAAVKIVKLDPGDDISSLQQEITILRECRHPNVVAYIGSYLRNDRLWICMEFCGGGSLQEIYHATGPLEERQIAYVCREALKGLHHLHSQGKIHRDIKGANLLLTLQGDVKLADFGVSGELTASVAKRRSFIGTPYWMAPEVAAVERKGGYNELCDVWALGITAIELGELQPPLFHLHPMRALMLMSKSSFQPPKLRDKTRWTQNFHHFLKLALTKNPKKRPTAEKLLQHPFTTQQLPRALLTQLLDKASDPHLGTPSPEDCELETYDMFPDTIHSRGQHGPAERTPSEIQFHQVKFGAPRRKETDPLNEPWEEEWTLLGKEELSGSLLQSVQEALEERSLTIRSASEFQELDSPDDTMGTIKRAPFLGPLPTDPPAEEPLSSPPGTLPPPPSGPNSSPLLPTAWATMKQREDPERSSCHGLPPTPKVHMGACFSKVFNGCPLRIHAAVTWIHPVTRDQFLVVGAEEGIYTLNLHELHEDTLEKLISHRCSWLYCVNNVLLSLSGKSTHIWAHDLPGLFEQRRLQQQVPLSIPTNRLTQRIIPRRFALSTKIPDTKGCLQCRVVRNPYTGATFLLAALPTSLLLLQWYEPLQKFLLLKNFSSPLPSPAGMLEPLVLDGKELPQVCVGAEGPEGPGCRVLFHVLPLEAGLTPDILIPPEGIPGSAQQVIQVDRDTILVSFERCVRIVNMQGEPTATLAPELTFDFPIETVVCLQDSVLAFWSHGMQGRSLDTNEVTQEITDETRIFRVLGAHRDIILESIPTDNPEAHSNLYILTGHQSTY
Briefly: Dose–response of top 10 kinase hits. Type of data set: biochemical.

In another data set the target is IRAK1 (Homo sapiens, UniProt P51617). Nature of the data set: Dose–response of top 10 kinase hits. Type of data set: biochemical. To be noted: read-out: IC50 IRAK1, n = 2.
Sequence of IRAK1 (P51617 whole entry): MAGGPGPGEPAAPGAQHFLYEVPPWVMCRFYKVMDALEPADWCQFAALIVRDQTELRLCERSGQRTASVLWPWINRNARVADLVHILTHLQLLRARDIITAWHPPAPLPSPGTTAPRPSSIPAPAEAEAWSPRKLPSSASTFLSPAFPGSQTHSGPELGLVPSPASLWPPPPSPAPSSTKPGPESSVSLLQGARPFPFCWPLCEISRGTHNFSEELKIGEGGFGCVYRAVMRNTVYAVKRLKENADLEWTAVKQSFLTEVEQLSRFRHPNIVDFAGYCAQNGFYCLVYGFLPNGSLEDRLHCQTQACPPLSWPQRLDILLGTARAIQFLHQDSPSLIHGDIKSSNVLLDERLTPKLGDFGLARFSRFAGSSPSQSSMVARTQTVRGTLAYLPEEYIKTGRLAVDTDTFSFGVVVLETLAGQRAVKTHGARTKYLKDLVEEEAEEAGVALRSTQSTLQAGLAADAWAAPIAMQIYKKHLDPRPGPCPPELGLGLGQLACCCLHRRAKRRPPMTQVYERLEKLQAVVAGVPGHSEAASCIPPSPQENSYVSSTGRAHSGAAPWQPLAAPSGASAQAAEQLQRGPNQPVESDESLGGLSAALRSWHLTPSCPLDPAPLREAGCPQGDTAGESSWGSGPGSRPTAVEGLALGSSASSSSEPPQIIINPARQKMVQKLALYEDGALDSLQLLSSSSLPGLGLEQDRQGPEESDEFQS
The next data set has as its target T3, NUAK (Homo sapiens, UniProt O60285).
T3 sequence (O60285 1-661): T1 sequence (O60285 1-661)
Nature of the data set: Dose–response of top 10 kinase hits. Conditions: read-out: IC50 NUAK, n = 2. Type of data set: biochemical.

For data set [1], the system named is IL-6 expression in THP-1 cells. Nature of the data set: Cytokine dose–response curves in THP-1 cells. Type of data set: cell-based, human. Conditions: read-out: IC50 IL-6 expression; LPS-stimulated THP-1, 24 h. The method, boiled down: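 THP-1 cells differentiated with PMA (100 nM) for up to 72 h, then rested 24 h in PMA-free RPMI. Pretreated with test compound (3.2 nM–32 μM) or DMSO vehicle, then stimulated with LPS (10 ng/mL). After 24 h, TNF, IL-6 and IL-1β in supernatant measured by Luminex and expressed as percent of vehicle control; n = 3.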

Data set [2] is described as follows: Bioavailability in adult CD-1 mice. Type of data set: in vivo.
[3] abbreviates: oral administration, normal mice.

Turning to `CCCn1c(NC(=O)c2cccc(C(N)=O)c2)nc2ccc(CN3CCCCC3)cc21` [HS-276], the enzymatic activity at NUAK1 is reported as less than 15%. In addition, on GCK (from dose–response IC50 values), the “TAK1 more potently inhibited than GCK” value was determined as 4.1 fold. Further, the IC50 on GCK (read-out: IC50 GCK, dose–response, n = 2) is 0.033 µM. In addition, the IC50 at IRAK1 is 0.264 µM. For the same compound, the IC50 on NUAK is 0.27 µM. For the same compound, the IC50 in data set [1] turned out to be 0.201 µM. In data set [2] (mouse, IV, 30 mg/kg), the AUC0-last was 7960.0 ng·h/mL, the Cmax is reported as 11,162 ng/ml, the Tmax amounted to 0.08 h and the half-life is listed as 1.24 h. For the same compound, in data set [2] (mouse, PO, 30 mg/kg), the “%F” value was 98.1%, the AUC0-last came out at 7812 ng·h/mL, the Cmax is 3682 ng/mL and the Tmax was 1 h. The half-life in data set [2] (mouse, PO, 30 mg/kg) is on record as 1.41 h. In data set [2] (setting [3]), the bioavailability is on record as more than 95% and the plasma levels entry is listed as “μM plasma levels”.

In general, IC50 refers to the midpoint of a concentration-inhibition curve. Usually Cmax stands for the highest concentration seen after dosing. One may read the Tmax as the time from dosing to the highest level. The term half-life denotes the time needed for the level to fall by half in the phase considered. Broadly, the bioavailability is dose-corrected exposure relative to a reference, in per cent.
